Reference: ChEMBL document CHEMBL1629690, “Development of hexadecyloxypropyl tenofovir (CMX157) for treatment of infection caused by wild-type and nucleoside/nucleotide-resistant HIV” (Antimicrob Agents Chemother, 2010)
pEC50: −log10 of the molar value.

Experiments:
[1] = tested on: Human immunodeficiency virus 1; assay: Antiviral activity against HIV1 isolate 060 harboring reverse transcriptase M41L/D67N/K70R/L210W/T215Y/K219E mutant gene by phenosense assay relative to wild type; format: functional
Summary of the method: (§1)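 Recombinant-virus PhenoSense HIV assay run on a panel of 30 NRTI-resistant HIV-1 mutants and two wild-type viruses. Each virus is tested across increasing drug concentrations to give an inhibition curve and EC50. Fold change is the test recombinant EC50 divided by the EC50 of the drug-sensitive wild-type reference virus.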

[2] = tested on: Human immunodeficiency virus 1; assay: Antiviral activity against HIV1 isolate 060 harboring reverse transcriptase M41L/D67N/K70R/L210W/T215Y/K219E mutant gene by phenosense assay; format: functional, organism-based; conditions: Human immunodeficiency virus 1, isolate 060; summary of the method: as §1
[3] = tested on: Human immunodeficiency virus 1; assay: Antiviral activity against HIV1 isolate 212 harboring reverse transcriptase L210W/T215Y mutant gene by phenosense assay; format: functional, organism-based; conditions: Human immunodeficiency virus 1, isolate 212
Summary of the method: (§2)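 PhenoSense HIV recombinant virus assay: patient-derived HIV-1 with major NRTI resistance mutations tested against increasing drug concentrations to give inhibition curves. EC50 is the concentration giving 50% inhibition. Fold change is the test recombinant EC50 divided by the EC50 of a drug-sensitive wild-type reference virus. Panel of 30 NRTI-resistant isolates plus two wild-type viruses.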

[4] = tested on: Human immunodeficiency virus 1; assay: Antiviral activity against HIV1 isolate 056 expressing wild type reverse transcriptase gene by phenosense assay; format: functional, organism-based; conditions: Human immunodeficiency virus 1, isolate 056
Summary of the method: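 In the PhenoSense recombinant virus assay, virus was tested against increasing drug concentrations. EC50 came from the inhibition curve and was compared with a drug-sensitive reference virus.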

[5] = tested on: Human immunodeficiency virus 1; assay: Antiviral activity against HIV1 isolate 200 harboring reverse transcriptase M41L/L210W/T215Y mutant gene by phenosense assay relative to wild type; format: functional; summary of the method: as §1
[6] = tested on: Human immunodeficiency virus 1; assay: Antiviral activity against HIV1 isolate 070 harboring reverse transcriptase 65R/S68G mutant gene by phenosense assay; format: functional, organism-based; conditions: Human immunodeficiency virus 1, isolate 070; summary of the method: as §1
[7] = tested on: Human immunodeficiency virus 1; assay: Antiviral activity against HIV1 isolate 220 harboring reverse transcriptase K70E/M184V mutant gene by phenosense assay relative to wild type; format: functional; summary of the method: as §2
[8] = tested on: Human immunodeficiency virus 1; assay: Antiviral activity against HIV1 isolate 069 harboring reverse transcriptase D67E/T69SSG/V75M/M184V/L210W/T215Y mutant gene by phenosense assay; format: functional, organism-based; conditions: Human immunodeficiency virus 1, isolate 069; summary of the method: as §1
[9] = tested on: Human immunodeficiency virus 1; assay: Antiviral activity against HIV1 isolate 162 harboring reverse transcriptase A62V/V75I/F77L/Y115F/F116Y/Q151M/M184V mutant gene by phenosense assay; format: functional, organism-based; conditions: Human immunodeficiency virus 1, isolate 162; summary of the method: as §1
[10] = tested on: Human immunodeficiency virus 1; assay: Antiviral activity against HIV1 isolate 194 harboring reverse transcriptase M41L/T215Y/M184V mutant gene by phenosense assay; format: functional, organism-based; conditions: Human immunodeficiency virus 1, isolate 194; summary of the method: as §1
[11] = tested on: Human immunodeficiency virus 1; assay: Antiviral activity against HIV1 isolate 194 harboring reverse transcriptase M41L/T215Y/M184V mutant gene by phenosense assay relative to wild type; format: functional; summary of the method: as §1
[12] = tested on: Human immunodeficiency virus 1; assay: Antiviral activity against HIV1 isolate 166 harboring reverse transcriptase L74V mutant gene obtained as site-directed mutant of NL4-3 by phenosense assay; format: functional, organism-based; conditions: Human immunodeficiency virus 1, isolate 166; summary of the method: as §1
[13] = tested on: Human immunodeficiency virus 1; assay: Antiviral activity against HIV1 isolate 174 harboring reverse transcriptase M184V mutant gene obtained as site-directed mutant of NL4-3 by phenosense assay relative to wild type; format: functional; summary of the method: as §1
[14] = tested on: Human immunodeficiency virus 1; assay: Antiviral activity against HIV1 isolate 206 harboring reverse transcriptase D67N/K70R mutant gene by phenosense assay; format: functional, organism-based; conditions: Human immunodeficiency virus 1, isolate 206; summary of the method: as §2
[15] = tested on: Human immunodeficiency virus 1; assay: Antiviral activity against HIV1 isolate 192 harboring reverse transcriptase M41L/T215Y mutant gene by phenosense assay relative to wild type; format: functional; summary of the method: as §1
[16] = tested on: Human immunodeficiency virus 1; assay: Antiviral activity against HIV1 isolate 212 harboring reverse transcriptase L210W/T215Y mutant gene by phenosense assay relative to wild type; format: functional; summary of the method: as §2
[17] = tested on: Human immunodeficiency virus 1; assay: Antiviral activity against HIV1 isolate 067 harboring reverse transcriptase A62V/D67G/T69SVG/V75I/T215I mutant gene by phenosense assay relative to wild type; format: functional; summary of the method: as §1
[18] = tested on: Human immunodeficiency virus 1; assay: Antiviral activity against HIV1 isolate 215 harboring reverse transcriptase D67N/K70E mutant gene by phenosense assay relative to wild type; format: functional; summary of the method: as §2
[19] = tested on: Human immunodeficiency virus 1; assay: Antiviral activity against HIV1 isolate 204 harboring reverse transcriptase M41L/L210W/T215Y/M184V mutant gene by phenosense assay relative to wild type; format: functional; summary of the method: as §2
[20] = tested on: Human immunodeficiency virus 1; assay: Antiviral activity against HIV1 isolate 204 harboring reverse transcriptase M41L/L210W/T215Y/M184V mutant gene by phenosense assay; format: functional, organism-based; conditions: Human immunodeficiency virus 1, isolate 204; summary of the method: as §2
[21] = tested on: Human immunodeficiency virus 1; assay: Antiviral activity against HIV1 isolate 220 harboring reverse transcriptase K70E/M184V mutant gene by phenosense assay; format: functional, organism-based; conditions: Human immunodeficiency virus 1, isolate 220; summary of the method: as §2
[22] = tested on: Human immunodeficiency virus 1; assay: Antiviral activity against HIV1 isolate 217 harboring reverse transcriptase D67N/K70E/M184V mutant gene by phenosense assay relative to wild type; format: functional; summary of the method: as §2
[23] = tested on: Human immunodeficiency virus 1; assay: Antiviral activity against HIV1 isolate 071 harboring reverse transcriptase 65R/S68N/184V mutant gene by phenosense assay; format: functional, organism-based; conditions: Human immunodeficiency virus 1, isolate 071; summary of the method: as §1
[24] = tested on: Human immunodeficiency virus 1; assay: Antiviral activity against HIV1 isolate 174 harboring reverse transcriptase M184V mutant gene obtained as site-directed mutant of NL4-3 by phenosense assay; format: functional, organism-based; conditions: Human immunodeficiency virus 1, isolate 174; summary of the method: as §1
[25] = tested on: Human immunodeficiency virus 1; assay: Antiviral activity against HIV1 isolate 211 harboring reverse transcriptase D67N/K70R/T215F/K219E/M184V mutant gene by phenosense assay relative to wild type; format: functional; summary of the method: as §2
[26] = tested on: Human immunodeficiency virus 1; assay: Antiviral activity against HIV1 isolate 070 harboring reverse transcriptase 65R/S68G mutant gene by phenosense assay relative to wild type; format: functional; summary of the method: as §1
[27] = tested on: Human immunodeficiency virus 1; assay: Antiviral activity against HIV1 isolate 188 harboring reverse transcriptase T215Y/M184V mutant gene by phenosense assay relative to wild type; format: functional; summary of the method: as §1

Row | Compound | fold change (FC) [1] | pEC50 [2] | pEC50 [3] | pEC50 [4] | fold change (FC) [5] | pEC50 [6] | fold change (FC) [7] | pEC50 [8] | pEC50 [9] | pEC50 [10] | fold change (FC) [11] | pEC50 [12] | fold change (FC) [13] | pEC50 [14] | fold change (FC) [15] | fold change (FC) [16] | fold change (FC) [17] | fold change (FC) [18] | fold change (FC) [19] | pEC50 [20] | also measured
1 | Nc1nc(NC2CC2)c2ncn([C@H]3C=C[C@@H](CO)C3)c2n1 [ABACAVIR] | 4.7 | 4.96 | 5.44 | 5.82 | 2.8 | 5.24 | 5.9 | 4.33 | < 4.28 | 5.02 | 5.4 | 5.48 | 2.6 | 5.60 | 1.9 | 2.1 | 18 | 1.4 | 5 | 5.05 | pEC50 [21]: 5.00; fold change (FC) [22]: 2.9; pEC50 [23]: 4.92; pEC50 [24]: 5.33; fold change (FC) [25]: 4.4; fold change (FC) [26]: 3.2; fold change (FC) [27]: 4.3
2 | O=c1[nH]cnc2c1ncn2[C@H]1CC[C@@H](CO)O1 [DIDANOSINE] | 1.5 | 5.05 | 5.26 | 5.26 | 1.4 | 5.04 | 1.8 | 4.62 | 4.24 | 5.00 | 1.8 | 5.09 | 1.2 | 5.18 | 1.1 | 1 | 4 | 1.4 | 1.6 | 5.07 | pEC50 [21]: 5.00; fold change (FC) [22]: 1.3; pEC50 [23]: 4.85; pEC50 [24]: 5.17; fold change (FC) [25]: 1.6; fold change (FC) [26]: 1.7; fold change (FC) [27]: 1.4
3 | Nc1nc(=O)n([C@@H]2CS[C@H](CO)O2)cc1F [EMTRICITABINE] | 6.9 | 4.96 | 5.59 | 6.05 | 3.7 | 4.72 | >88 | < 4.00 | < 4.00 | < 4.00 | >88 | 5.77 | >88 | 5.48 | 2.7 | 2.3 | 26 | 3 | >88 | < 4.00 | pEC50 [21]: < 4.00; fold change (FC) [22]: >88; pEC50 [23]: < 4.00; pEC50 [24]: < 4.00; fold change (FC) [25]: >88; fold change (FC) [26]: 17; fold change (FC) [27]: >88
